High-throughput results (PubChem)
IDE inh: cellular human IDE inhibition | P14735 | HEK cells, FAbetaB cleavage, fluorescence polarization | actives 0.41% (n = 320,000) | inhibition, % at 5.59 µM | AID 434962;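 active = percent inhibition above the average of all tested compounds plus 3 SD, set per screening campaign, cut at about 16% in these data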;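 also: IDE supplied by intact live HEK cells; FP after avidin binding of uncleaved biotin substrate so inhibition keeps polarization high; 0% = DMSO wells and 100% = 60 µM reference IDE inhibitor Ii1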
HNF4A DNA FP: change in binding of human HNF4 alpha to DNA; actives 0.3% (n = 360,000); AID 1224865; HNF4a-FITC DNA binding, fluorescence polarization, 1 h; activity change, % at 10 µM; in the data active = activity change above about 30%, passing the limit was not always enough
TPT1 inhibitor: blocks Candida albicans tRNA 2'-phosphotransferase; recombinant caTPT1, FP RNA substrate dephosphorylation; inhibition, % at 5 µM; actives 0.81% (n = 300,000); AID 1962;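 active = inhibition above the mean of all tested compounds plus 3 SD, set per screening campaign, cut at about 24% in these data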;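 also: plate controls were DMSO alone for no effect and ferristatin control at 100 nM for full effect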
CSN inh: CSN deneddylation inhibition; AID 651999; Purified CSN, SCF-Nedd8-OG deneddylation, fluorescence polarization; Q92905; actives 0.38% (n = 360,000); inhibition, % at 12.5 µM;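 active = pattern-corrected inhibition above about 35%, with an unprinted fluorescence ratio check between 0.5 and 1.5, limit read from the data, passing the limit was not always enough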;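 also: 0% = enzyme with substrate and 100% = substrate without enzyme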
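Material: purified human Csn5 enzyme expressed in HEK293T cells / Medium: Tris buffer pH 7.5, NaCl, DTT, Tween-20, trehalose, ovalbumin / Compound dosing: 12.5 µM single point / Schedule: 90 min incubation of compound, enzyme and substrate at room temperature / Signal: fluorescence polarization of the substrate / Control set: no-enzyme wells high, enzyme-with-substrate wells low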
IDE cell activ: boosts human insulin-degrading enzyme activity in HEK cells. P14735. FAbeta-B cleavage, fluorescence polarization; 0% vehicle, 100% cell-free pure enzyme wells. activation, % at 5.96 µM. actives 0.073% (n = 340,000);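 active = activation above the mean of all tested compounds plus 3 SD, set per screening campaign, cut at about 17% in these data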
Rpn11 block: Rpn11 (human) deubiquitinase inhibition; human 26S proteasome, Ub4-pepOG fluorescence polarization; 20S core pre-blocked with epoxomicin; O00487; calls only at 20 µM; actives 0.59% (n = 360,000);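 active = inhibition at 20 µM, scaled to each plate's controls, above about 33%, limit read from the data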
TPT1 inh confirm: TPT1 (C. albicans) inhibition, confirmation | recombinant caTPT1, fluorescence polarization, RNase T1 coupled | actives 74% (n = 2,400) | inhibition, % at 5 µM | AID 2149 | shares compounds with TPT1 inhibitor;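 active = inhibition above the primary screen limit, the mean inhibition of all tested compounds plus 3 SD, cut at about 25% in these data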
RNase T1 inh: blocks Aspergillus oryzae RNase T1, a TPT1 counter-screen; RNase T1 cleavage, fluorescence polarization, 1536-well; shares compounds with TPT1 inhibitor; actives 83% (n = 2,400); AID 2153; inhibition, % at 5 µM;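 active = inhibition above the solvent-only control well mean plus 3 SD, limit set per screening run, cut at about 23% in these data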;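 also: plate controls were DMSO wells with enzyme for no effect and wells without RNase T1 for full effect; inhibitors block cleavage so intact labeled substrate keeps polarization high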
IDE inh confirm: confirmation of human insulin-degrading enzyme inhibitors in cells | shares compounds with IDE inh | HEK cells, FAbetaB cleavage, fluorescence polarization | actives 51% (n = 1,200) | inhibition, % at 5.59 µM | AID 435028;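 active = mean inhibition across triplicate wells above the cutoff set by the earlier primary insulin-degrading enzyme screen, cut at about 16% in these data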;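 also: 0% = DMSO wells and 100% = 60 µM reference IDE inhibitor Ii1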
HEK293 tox: counter-screen for IDE inhibitors: cytotoxicity in HEK cells. shares compounds with IDE inh. HEK293 cytotoxicity, ATP luminescence. inhibition, % at 5.59 µM. actives 28% (n = 1,200). AID 449730; in the data active = inhibition above about 22%;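 also: 0% = vehicle wells and 100% = reference cytotoxic drug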
* = called active by the depositor; i = inactive; . = not tested or not shown; + = active, no number. In the library only some 1.7% were active in any assay of this set; here they are far more common.

SMILES | IDE inh | HNF4A DNA FP | TPT1 inhibitor | CSN inh | IDE cell activ | Rpn11 block | TPT1 inh confirm | RNase T1 inh | IDE inh confirm | HEK293 tox
CCOC(=O)CN1C(=O)S/C(=C/c2ccc(N3CCCCC3)o2)C1=O | 19* | 160 | + | 113 | -38 | . | 180* | 167* | 69* | 7
COCCOC(=O)c1ccc(NC(=O)COc2ccc([N+](=O)[O-])cc2)cc1 | 3 | 1 | -2 | 1 | 4 | i | . | . | . | .
CN1Cc2sc(NC(=S)NC(=O)c3ccccc3)c(C#N)c2CC1(C)C | 58* | . | 97* | . | . | . | 85* | 90* | 4 | 15
COc1cccc(CNC(=O)CSc2nnc3c(n2)[nH]c2ccc(F)cc23)c1 | -1 | 1 | -1 | 1 | -3 | i | . | . | . | .
CC/C=C(/NC(C)=O)c1ccccc1 | 5 | -3 | . | -5 | -4 | i | . | . | . | .
CC(=Nc1cccc(O)c1)c1sc2ccccc2c1O | 27* | -5 | 66* | 1 | -20 | i | 94* | 105* | 65* | 10
Cc1c(O)c2c3c(cccc3c1O)C(=O)N(c1ccccc1)C2=O | 60* | -3 | 39* | 10 | -54 | i | 27* | 40* | 87* | 9
CCN(CC)c1ccc2cc(C=O)c(=O)oc2c1 | 91* | 14 | 121* | -73 | -69 | . | 102* | 101* | 67* | 12
CCCCCCSc1cc(-c2nc3cc(C)ccn3c2NCCCC)ccc1OC | 6 | -3 | 1 | 2 | 7 | i | . | . | . | .
CN(C)c1ccc(/C=C/C(=O)c2cccc(Br)c2)cc1 | 107* | 136 | 99* | -20 | -172 | . | 97* | 94* | 110* | 26*
Cn1nc(N)c2c(-c3ccccc3)c(C#N)c(N)nc21 | 2 | -4 | 3 | 2 | 1 | i | . | . | . | .
COc1cc(/C=C/C(=O)c2ccc3c(c2)OCO3)cc(Cl)c1O | 160* | 12 | 82* | 18 | -203 | . | 94* | 96* | 88* | 12
Cc1c(C(=O)O)sc(S(=O)(=O)N2CCN(C(=O)Cc3ccc(Cl)cc3)CC2)c1C(=O)O | . | -1 | . | 4 | -2 | i | . | . | . | .
CCN(CC)c1ccc2cc(C(C)=O)c(=O)oc2c1 | 35* | . | 131* | 97 | -37 | . | 109* | 109* | 18* | 10
CCOC1=C/C(=C/c2c(N)n3oc(C)cc3nc2=O)C=CC1=O | -3 | . | 12 | . | . | . | . | . | . | .
Cc1nnc(NNS(=O)(=O)c2ccc(Cl)cc2)[nH]c1=O | -3 | -4 | 4 | -2 | 6 | i | . | . | . | .
CC(=Nc1ccc(C)cc1)c1sc2ccccc2c1O | 25* | 14 | 74* | 6 | -46 | i | 75* | 87* | 44* | 19
CCOC(=O)Cc1csc(NC(=O)c2ccc(C)cc2)n1 | -8 | -5 | -1 | 3 | -1 | i | . | . | . | .
CCOc1ccc(S(=O)(=O)NCCC(=O)N2CCC(Cc3ccccc3)CC2)cc1 | 1 | -1 | -1 | 4 | 1 | i | . | . | . | .
Cc1c(C#N)c(O)[nH]c(=O)c1N=Nc1ccc(S(N)(=O)=O)cc1 | 4 | 7 | 25* | 0 | 3 | i | 14 | 26* | . | .
CC(C)Cn1c(N)c(C(=O)COC(=O)c2cc(C3CC3)nc3ccccc23)c(=O)n(C)c1=O | -2 | . | -5 | . | . | . | . | . | . | .
Cc1ccc2c(cnn2C(=O)CCCC(=O)NC(C)c2ccccc2)c1 (configuration not stated) | 0 | 2 | -1 | 1 | 5 | i | . | . | . | .
O=C1CC(c2ccc(O)cc2)Oc2cc(O)cc(O)c21 (configuration not stated) | 9 | 2 | -2 | -4 | -1 | i | . | . | . | .
CN(C)c1ccc2c(c1)OC(N)=C(C#N)C2c1cccc(F)c1 (configuration not stated) | 28* | 67 | 78* | 52 | -43 | . | 62* | 70* | 16* | 72*
COc1ccccc1C(=O)CC(=O)C(=O)Nc1cccc([N+](=O)[O-])c1C | 0 | 1 | 1 | 2 | 0 | i | . | . | . | .
SMILES | IDE inh | HNF4A DNA FP | TPT1 inhibitor | CSN inh | IDE cell activ | Rpn11 block | TPT1 inh confirm | RNase T1 inh | IDE inh confirm | HEK293 tox
CCOc1ccccc1NC(=O)Cn1c(=O)c(OCC)nc2cnccc21 | 1 | -1 | 0 | 2 | 2 | i | . | . | . | .
CN1C2CCC1/C(=C/c1cccn1C)C(=O)/C2=C\c1cccn1C | 44* | 138 | 121* | -31 | -43 | . | 123* | 117* | 72* | 19
Cc1ccc(/C=C2/SC(=O)N(CC(=O)N3CCOCC3)C2=O)s1 | 8 | 26 | 10 | 13 | 0 | . | . | . | . | .
CCOC(=O)C1C(=O)C=C(/C=C/c2ccc(N(C)C)cc2)CC1c1ccccc1 (configuration not stated) | 40* | 118 | 89* | 120 | -114 | . | 77* | 80* | 129* | 24*
CCn1ncc(Br)c1C(=O)Nc1cccc(C(C)=O)c1 | -3 | 2 | -4 | 2 | 1 | i | . | . | . | .
Oc1[nH]c(=S)sc1/C=C1\C(c2ccccc2)=Nc2ccccc21 | 18* | 95* | 138* | 24 | -14 | . | 130* | 136* | 14 | 9
Cc1ccc(C(C)NC(=O)/C(C#N)=C\c2c(C)[nH]c3ccccc23)cc1 (configuration not stated) | -2 | -1 | 2 | 2 | 2 | i | . | . | . | .
CC(=O)C1=C(C)OC(N)=C(C#N)C1c1cc([N+](=O)[O-])ccc1Cl (configuration not stated) | -5 | 1 | 3 | 1 | 1 | i | . | . | . | .
C=CCn1c(=O)/c(=C/c2ccc(O)cc2)s/c1=C(/C#N)c1nnc2n1CCCCC2 | 102* | 80* | 118* | 97* | -111 | . | 119* | 116* | 88* | 13
O=C(O)c1ccccc1N/N=C/c1c(Sc2nnnn2-c2ccccc2)nc2ccccn2c1=O | 69* | 96* | 68* | 97* | -137 | . | 19 | 31* | 43* | 7
O=C(O)CSc1nc(-c2ccccc2)nc2c1CCCC2 | 4 | 2 | 1 | -2 | 7 | i | . | . | . | .
